Source: PubChem BioAssay (Broad Institute)
A selection: hits, their analogues and other compounds. The true share with any hit is near 2.6%.
Vif imaging – blocks HIV Vif function. AID 602346. inhibition, % at 7.49 µM. hit rate 0.35% among 340,000. HEK293T cells, Vif self-association by quenched fluorescence, imaging, 24 h; in the data active = inhibition above about 50%, passing the limit was not always enough
S100A4 inh HTS – blocks human S100A4 binding to myosin IIA peptide; AID 652163; inhibition, % at 10.7 µM; P26447; S100A4/TAMRA-MyoIIA peptide fluorescence polarization; hit rate 0.14% among 360,000;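 active = mean inhibition of at least 70% across replicates, with every replicate also reaching that level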
Target sequence (P26447 whole entry, looked up): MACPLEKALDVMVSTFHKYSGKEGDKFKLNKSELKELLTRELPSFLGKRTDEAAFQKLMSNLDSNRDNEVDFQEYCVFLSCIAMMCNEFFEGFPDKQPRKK
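Test system: S100A4 monomer protein. Medium: HEPES buffer with Ca2+, pH 7.2. Reagent: fluorescent myosin IIA peptide, 5 nM. Compound dosing: single-point compound testing. Timing: 5 min between mix addition and reading. Benchmarks: DMSO neutral and TFP positive wells.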
miR-122 sensor – inhibitors of miR-122 in Huh7 cells | Huh7 miR-122 Renilla luciferase sensor, 48 h; neutral wells = 0, positive control = 100 | activation (reporter increase), % at 12.5 µM | hit rate 0.3% among 340,000 | AID 602342;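 active = mean replicate activation score at least 90 and every replicate individually at or above 90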;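 also: higher luciferase means less miR-122 activity so hits act as miR-122 inhibitors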
Ecoli rRNA inh – inhibitors of bacterial rRNA selective over humanized ribosomes | E. coli WT GFP vs humanized-ribosome RFP mutants, fluorescence, 24 h; hits give low values; DMSO median 0, no signal -100 | GFP signal change (wild-type ribosome), % (concentration not given with the values) | hit rate 1.6% among 350,000 | AID 720706;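 active = significant combined selectivity score with lowered wild-type GFP, culture density cut under 30%, mutant RFP and density less affected; inactive = any of these conditions unmet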
FN deposition inh – fibronectin deposition inhibition. AH1F fibroblasts, Alexa488-fibronectin deposition fluorescence, overnight. inhibition, % at 12.6 µM. hit rate 0.086% among 350,000. AID 743247;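 active = mean inhibition across replicates of 30% or more, regardless of how many single replicates reach that level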;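 also: positive control wells lacked labelled fibronectin entirely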
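Assay system: AH1F fibroblast monolayer, labelled fibronectin deposition. Amount: 10000 cells per well. Also added: labelled fibronectin 24 nM. Compound: single-point pinned compound. Incubation: cell attachment 1 h, compound and FN exposure overnight. Detection: fluorescence after three HBSS washes, excitation 485 nm, emission 525 nm. Read-out: inhibition of fibronectin deposition signal.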
HIV Env fusion – blocks HIV Env-driven cell-cell fusion | HeLa-JRFL Env/CEM21 cell fusion, luciferase | hit rate 1.1% among 360,000 | AID 651610 | inhibition, % at 12.3 µM;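 active = mean replicate inhibition score of at least 50 and every replicate individually at or above 50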;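 also: 0% = plate neutral controls and 100% = maraviroc near 300 nM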
The depositor's hits bear a star; nt = no result shown; [ ] = another dose, or the depositor's remark.

SMILES	Vif imaging	S100A4 inh HTS	miR-122 sensor	Ecoli rRNA inh	FN deposition inh	HIV Env fusion
NC(=S)c1cn(C2OC(CO)C(O)C2O)c2ncnc(N)c12 (centres undefined)	nt	-1	nt	12	22	90*
N#Cc1cccc(-c2ccc([C@H]3[C@H](CO)N4CCCCN(C(=O)Cc5cccnc5)C[C@@H]34)cc2)c1	nt	11	-5[16.7 µM]	-4	nt	nt
CNc1cc(N2CCNCC2)ccc1[N+](=O)[O-]	51*	-2	nt	1	nt	5
CCCCn1nnnc1C(C1CC1)N1CCC(n2c(=O)[nH]c3ccccc32)CC1 (centres undefined)	-7	-1	0	-20*	nt	-106
Cc1[nH]c2ccc(OC(F)(F)F)cc2c1CCNCc1cccc([N+](=O)[O-])c1	13	0	13	-53	2	67*
COC(=O)c1c(C)n(Cc2ccccc2)c2ccc(O)cc12	-2	-1	0	-32	9	36
O=C(Cc1ccccc1)OCC(=O)c1ccccc1	-1	0	0	8	nt	-20
CC(=O)N1C[C@@H]2C(c3ccccc3)[C@H](C1)N2C (some centres undefined)	nt	nt	nt	1	-6	nt
COc1ccc(-c2ccc3n(c2=O)C[C@@H]2[C@@H](CO)[C@H](C(=O)O)[C@H]3N2C(=O)c2ccccc2F)cc1	nt	-31	nt	2	nt	7[16.7 µM]
C=CCN1[C@@H]2CN(C(=O)NC(C)C)C[C@H]1C2c1ccc(Br)cc1 (some centres undefined)	nt	nt	nt	0	-8	nt
CC(=O)OC(C)(C)/C=C/C(=O)C(C)(O)C1C(O)CC2(C)C3CC=C4C(CC(O)C(=O)C4(C)C)C3(C)C(=O)CC12C (centres undefined)	-4	3	2	nt	30*	65*
COc1cc(C(O)CN)ccc1O (centres undefined)	-6	4	-2	9	-1	nt
COc1cccc(C2CCN(C)C2)c1 (centres undefined)	12	-7	0	-1	4	3
CCCCC/C(=N/O)c1c(C)[nH]c2ccccc12	-7	2	nt	-21*	0	-3
CC[n+]1c(-c2ccccc2)c2cc(N)ccc2c2ccc(N)cc21	-12	130*	nt	-33	3	8
O=C(Cc1ccccc1)OCn1nnc2ccccc2c1=O	140*	-1	nt	-1	nt	nt
O=C1NC(=O)C(=Cc2ccc(N3CCN(C(=O)c4ccccc4)CC3)c([N+](=O)[O-])c2)C(=O)N1	8	0	nt	nt	3	-6
COC(=O)[C@H]1[C@H](CO)[C@H]2Cn3c(ccc(-c4cccnc4)c3=O)[C@@H]1N2CCc1ccccc1	nt	-3	3[16.7 µM]	-1	nt	nt
COOCC1(C(=O)OC)C[C@H](c2ccc(OC)cc2)N(Cc2ccccc2OC)[C@@H]1c1ccccc1C (some centres undefined)	nt	-4	nt	15	2	89*
O=C(Cc1ccccc1)OCC(=O)c1ccc(F)cc1	87*	-5	-6	6	-15	2
COc1ccc(-c2cc(=O)c3c(OC)c(OC)c(OC)cc3o2)cc1	-6	1	-21	-30*	nt	nt
NC(Cc1nc2ccccc2[nH]1)c1ccc(Cl)cc1 (centres undefined)	0	-7	-9	-45*	2	-360
FC(F)(F)CN1C[C@@H]2C(c3ccc(Br)cc3)[C@H](C1)N2CC1CC1 (some centres undefined)	nt	nt	nt	-57	20	nt
Cc1ccccc1-c1ccc([C@H]2[C@@H](CO)N3CCCCN(C(=O)Cc4ccccn4)C[C@H]23)cc1	nt	5	-10[16.7 µM]	-31	nt	nt
CCOc1cccc(CNCCc2c(C)[nH]c3ccc(OC(F)(F)F)cc23)c1O	-7	10	3	-57	1	62*
O=C(Cc1ccccn1)N1CCCCN2[C@@H](CO)[C@@H](c3ccc(-c4ccc(F)cc4)cc3)[C@@H]2C1	nt	26	17[16.7 µM]	-5	nt	nt
O=C(Cc1ccccc1)N1CC2(C1)[C@H](c1ccccc1)[C@H](CO)N2Cc1cccc(F)c1	nt	3	nt	-8	nt	nt
O=C(Cc1ccccn1)N1CC2(C1)[C@@H](c1ccccc1)[C@@H](CO)N2Cc1ccccn1	nt	0	nt	2	nt	nt
